The source of these data is ChEMBL document CHEMBL1821664, “Sulfonamides as a new scaffold for hypoxia inducible factor pathway inhibitors” (Bioorg Med Chem Lett, 2011).

Activity calls are given as the source filed them. The calls are words filed in the database; no cut-off is given here.

Assay [1] deals with T1, Hypoxia inducible factors; HIF-1-alpha, HIF-2-alpha (Homo sapiens, UniProt Q16665+Q99814). In words: Inhibition of hypoxia-induced HIF1 activation in human LN229 cells expressing HRE-AP reporter gene at 2.5 uM preincubated for 1 hr under normoxia condition followed by 24 hrs incubation under hypoxia condition by HRE-luciferase reporter assay relative to control; values are per cent of control. (In general: Reporter assays use an easily measured gene product as a stand-in for the process of interest.)

The target in assay [2] is T1, Hypoxia inducible factors; HIF-1-alpha, HIF-2-alpha. In words: Inhibition of hypoxia-induced HIF1 activation in human LN229 cells expressing HRE-AP reporter gene at 5 uM preincubated for 1 hr under normoxia condition followed by 24 hrs incubation under hypoxia condition by HRE-luciferase reporter assay relative to control; values are per cent of control.
The target is the same in assay [3]. In words: Inhibition of hypoxia-induced HIF1 activation in human LN229 cells expressing HRE-AP reporter gene at 10 uM preincubated for 1 hr under normoxia condition followed by 24 hrs incubation under hypoxia condition by HRE-luciferase reporter assay relative to control; values are per cent of control.
The target is the same in assay [4]. Briefly: Inhibition of hypoxia-induced HIF1 activation in human LN229 cells expressing HRE-AP reporter gene assessed as HRE remaining activity at 10 uM preincubated for 1 hr under normoxia condition followed by 24 hrs incubation under hypoxia condition by alkaline phosphatase reporter assay relative to control. In kind it is cell-based. In outline:
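LN229-HRE-AP cells pre-treated 1 h with compound or vehicle (1% DMSO), then 24 h in 1% O2 hypoxia incubator; cells lysed and alkaline phosphatase activity measured. Hits were compounds reducing hypoxic AP induction >50%; single assay.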

For assay [5] the target is unchanged. In words: Inhibition of hypoxia-induced HIF1 activation in human LN229 cells expressing VEGF reporter gene assessed as VEGF expression at 10 uM preincubated for 1 hr under normoxia condition followed by 24 hrs incubation under hypoxia condition by luciferase reporter assay. Type of assay: cell-based. In outline:
(§1)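 LN229 cells stably carrying a VEGF promoter-luciferase construct, pre-treated 1 h in normoxia with compound at 10 µM final, then 24 h in normoxia or hypoxia; luciferase measured in cell extracts; triplicate means ± SD.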

For assay [6] the target is unchanged. Briefly: Inhibition of hypoxia-induced HIF1 activation in human LN229 cells expressing VEGF reporter gene assessed as VEGF expression at 10 uM after 24 hrs incubation under hypoxia condition by luciferase reporter assay. Type of assay: cell-based. In outline:
as §1

The target is the same in assay [7]. In words: Inhibition of hypoxia-induced HIF1 activation in human LN229 cells expressing HRE-AP reporter gene preincubated for 1 hr under normoxia condition followed by 24 hrs incubation under hypoxia condition by HRE-luciferase reporter assay. Type of assay: cell-based. In outline: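 HRE-luciferase dose-response: cells pre-treated 1 h, then 24 h hypoxia; luciferase measured in cell extracts; each compound run 5–21 times on separate days, in triplicate. IC50 obtained from a four-parameter logistic fit using a nonlinear mixed-effects model.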

For assay [8] the target is unchanged. Briefly: Inhibition of HIF1alpha expression in human LN229 cells assessed as reduction of HIF-1alpha accumulation at <10 uM preincubated for 1 hr under normoxia condition followed by 24 hrs incubation under hypoxia condition by Western blotting. In kind it is functional, cell-based. The conditions noted are these: LN-229.
Assay [9] shares this target. Briefly: Inhibition of HIF1alpha expression in human LN229 cells assessed as reduction of HIF-1alpha accumulation at 20 uM preincubated for 1 hr under normoxia condition followed by 24 hrs incubation under hypoxia condition by Western blotting. Type of assay: functional, cell-based. The conditions noted are these: LN-229. In outline:
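LN229 glioma cells were pre-treated for 1 h with compound at 20 µM final, then incubated under normoxia or hypoxia for 24 h. HIF-1α accumulation was read by Western blot, with HIF-1α and actin immunoblotted.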
(In western blotting, separated proteins are transferred to a membrane and probed.)

Assay [10] shares this target. In words: Inhibition of HIF1alpha expression in human LN229 cells assessed as reduction of HIF-1alpha accumulation at 100 nM preincubated for 1 hr under normoxia condition followed by 24 hrs incubation under hypoxia condition by Western blotting. In kind it is functional, cell-based. The conditions noted are these: LN-229.

With `CC1(C)C=Cc2cc(CN(c3ccccc3)S(=O)(=O)c3cc(Cl)ccc3Cl)ccc2O1`, the residual activity in [1] was found to be 62%; in [2] it was 51%; in [3], 35%. Also, in [4], the Activity is 54.2%.
What is called IC50 is the concentration that gives 50% inhibition. Higher therefore signals a need for much substance. Take `COc1cc(OC)cc(S(=O)(=O)N(Cc2ccc3c(c2)C=CC(C)(C)O3)CC(C)C)c1`: in assay [5], the inhibition entry was “Active”. For the same molecule, the inhibition result in assay [6] was “inactive”. In addition, in [7], the IC50 was 1011 nM.
Take `CC(C)CN(Cc1ccc2c(c1)C=CC(C)(C)O2)S(=O)(=O)c1ccc([N+](=O)[O-])cc1`: the values for the residual activity in [1], in assay [2] and in assay [3] were 13%, 3% and 1%, respectively. Further, the inhibition entry in assay [5] was “Active”. In [6], the inhibition entry was “inactive”. In [7], this molecule displayed an IC50 of 532 nM.
Consider `CC(C)CN(Cc1ccc2c(c1)C=CC(C)(C)O2)S(=O)(=O)c1cc(Cl)ccc1Cl`, for which the residual activity in assay [1] was 23%; in assay [2], 5%; in [3], 1%. Besides, the inhibition result in assay [5] is “Active”. Moreover, in assay [6], the inhibition entry was “inactive”. The same molecule came in with an IC50 in assay [7] of 731 nM.
For `CC1(C)C=Cc2cc(CN(Cc3ccccc3)S(=O)(=O)c3ccc(Br)cc3OC(F)(F)F)ccc2O1`, the residual activity in assay [1] was 15%; in assay [2] it was 2%; in assay [3] it was 1%. In addition, in [5], the inhibition entry was “Active”. In addition, the inhibition result in assay [6] was “inactive”. In addition, the IC50 in assay [7] amounted to 508 nM.
As for `COc1ccc(S(=O)(=O)N(Cc2ccc3c(c2)C=CC(C)(C)O3)C2CCCCC2)c(OC)c1`, the residual activity in assay [1] turned out to be 24%; in assay [2] it was 5%; in assay [3], 1%. The inhibition result in assay [5] was “Active”. For the same molecule, in assay [6], the inhibition result is “inactive”. The same molecule had an IC50 in [7] of 1270 nM.
Take `COc1ccc(S(=O)(=O)N(Cc2ccc3c(c2)C=CC(C)(C)O3)CC(C)C)cc1OC`: the residual activity in assay [1] is 21%; in assay [2], 6%; in [3], 1%. For the same molecule, in assay [5], the inhibition entry is “Active”. The inhibition entry in [6] is “inactive”. Besides, in [7], the concentration for half-maximal inhibition (IC50) came to 672 nM.
In the case of `COc1ccc(S(=O)(=O)N(Cc2ccc3c(c2)C=CC(C)(C)O3)c2ccccc2)cc1OC`, the residual activity in assay [1] was found to be 18%; in [2], 2%; in assay [3] it was 1%. In addition, the inhibition result in [8] and in assay [6] was “inactive” each time. Moreover, the inhibition result in assay [5] and in assay [9] was “Active” throughout. The Activity in [4] stood at 28.9%. Moreover, the IC50 in [7] was found to be 593 nM.
In the case of `CC(C)C[C@H](NC(=O)[C@H](Cc1ccccc1)NC(=O)c1cnccn1)B(O)O`, in [10], the inhibition entry is “Active”.
Take `CC(C)CN(Cc1ccc2c(c1)C=CC(C)(C)O2)S(=O)(=O)c1cccc2ccccc12`: the residual activity in assay [1] came out at 6%; in assay [2], 4%; in [3] it was 4%. For the same molecule, the inhibition result in assay [5] is “Active”. In addition, the inhibition result in [6] was “inactive”. This molecule returned an IC50 in assay [7] of 656 nM.
Turning to `CC1(C)C=Cc2cc(CN(C3CCCCC3)S(=O)(=O)c3ccc(Br)cc3OC(F)(F)F)ccc2O1`, the residual activity was 79% in assay [1], 75% in assay [2] and 61% in [3].
As to `COc1ccc(Cl)cc1S(=O)(=O)N(Cc1ccc2c(c1)C=CC(C)(C)O2)CC(C)C`, the residual activity came to 81% in assay [1], 90% in [2] and 73% in assay [3].
